These results are taken from the array DNA melting data of Ke et al. (doi:10.1101/2024.01.08.574731).

Data set [1] in a line: folding enthalpy; higher = less favourable; fluorescence melt of hairpins on a sequencing array, two-state fit. The following applies: sodium 0.088 M. Summed up:
(§1)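 Cy3 fluorescence of library hairpins on a sequenced MiSeq flow cell, with annealed Cy3 and quencher oligos, was imaged in 50 mM Na-HEPES pH 8.0, 25 mM NaCl in 2.5 °C steps up to 60 °C. Signals were normalised to pre-quench Cy3 and to control variants. Melting temperature and folding enthalpy came from bootstrapped two-state fits, inverse-variance combined over four replicates. Fitted temperatures were raised by 9.35 °C to match UV melts.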

Data set [2] in a line: melting temperature; fluorescence melt of hairpins on a sequencing array, two-state fit, raised by 9.35 °C to match UV melts. The following applies: sodium 0.088 M. Summed up:
as §1

Regarding GATGGTGGAAACATCATC ((((.((....)).)))), the folding enthalpy in data set [1] is -28.1 kcal/mol. The Tm in data set [2] was found to be 46.1 °C.
The like results for GATGGTGGAAACATCGTC ((.(.((....)).).)) were, in that order, -22 kcal/mol and 47.8 °C.
With GATGTACGAAAGTAAATC (((.(((....))).))), the folding enthalpy in data set [1] is -23.9 kcal/mol. For the same sequence, the Tm in data set [2] amounted to 35.5 °C.
Regarding GATGTACGAAAGTATATC (((.(((....))).))), the folding enthalpy in data set [1] is -30.7 kcal/mol. In data set [2], the Tm was determined as 45.9 °C.
Turning to GATGTAGCGAAAGCTATC (((..(((....)))))), in data set [1], the folding enthalpy was -12 kcal/mol. Besides, the Tm in data set [2] worked out at 31.4 °C.
The like results for GATGTAGGAAACTACGTC ((.((((....)))).)) were, in that order, -23.4 kcal/mol and 44.8 °C.
The matching figures for GATGTCACGAAAGTGATC (((..(((....)))))): -11.8 kcal/mol and 28.4 °C.
The like results for GATGTCCGAAAGGAGATC (((.(((....))).))) were, in that order, -28.9 kcal/mol and 50.3 °C.
For the sequence GATGTGGGAAACTGCATC ((((..(....)..)))), the folding enthalpy in data set [1] is -27.1 kcal/mol. Also, the Tm in data set [2] worked out at 36.1 °C.
The matching figures for GATGTTGAAAAACATC ((((((....)))))): -35.7 kcal/mol and 51.6 °C.
Turning to GATGTTGGAAACAACGTC ((.((((....)))).)), the folding enthalpy in data set [1] is -26.4 kcal/mol. Moreover, the Tm in data set [2] is 49 °C.
For GATGTTGGAAACGACATC (((((.(....).))))), the folding enthalpy in data set [1] was -33.6 kcal/mol. Further, the Tm in data set [2] was determined as 47.2 °C.
On to GATTAACGAAAGTTGATC (((.(((....))).))), for which the folding enthalpy in data set [1] is -35.2 kcal/mol. Further, in data set [2], the Tm was found to be 44 °C.
The matching figures for GATTACCGAAAGGTATC (((.(((....)))))): -14.4 kcal/mol and 36.1 °C.
The matching figures for GATTACGGAAACGCAATC ((((.((....)).)))): -27.6 kcal/mol and 37.4 °C.
The like results for GATTACGGAAACGTAGTC ((.((((....)))).)) were, in that order, -25 kcal/mol and 38 °C.
For the sequence GATTACGGAAACGTGATC (((.(((....))).))), the folding enthalpy in data set [1] is -37.1 kcal/mol. Besides, in data set [2], the Tm worked out at 45.9 °C.
The like results for GATTAGCCGAAAGGCATC (((..(((....)))))) were, in that order, -7.43 kcal/mol and 28.5 °C.
The matching figures for GATTAGCGAAAGCTATC (((.(((....)))))): -12.5 kcal/mol and 34.7 °C.
The matching figures for GATTAGCGAAAGCTCATC (((.(((....))).))): -19.1 kcal/mol and 38.7 °C.
As to GATTAGGGAAACCCAATC ((((.((....)).)))), the folding enthalpy in data set [1] was -22.4 kcal/mol. In addition, the Tm in data set [2] worked out at 31.3 °C.
GATTAGGGAAACCTGATC (((.(((....))).))): in data set [1], the folding enthalpy is -24.1 kcal/mol. The Tm in data set [2] is 38 °C.
The matching figures for GATTCACGAAAGTGTATC (((.(((....))).))): -25.9 kcal/mol and 42.7 °C.
On to GATTCAGGAAACTGAGTC ((.((((....)))).)), for which the folding enthalpy in data set [1] was -31.1 kcal/mol. In addition, in data set [2], the Tm stood at 38.5 °C.
The matching figures for GATTCCCGAAAGGGATC (((.(((....)))))): -13.1 kcal/mol and 47.3 °C.
The matching figures for GATTCCGAAAGGAACATC ((((((....)))..))): -12 kcal/mol and 25.2 °C.
The matching figures for GATTCCGAAAGGATAATC ((((((....)))..))): -15.5 kcal/mol and 31.8 °C.
In the case of GATTCCGGAAACGGGATC (((.(((....))).))), the folding enthalpy in data set [1] is -43 kcal/mol. Moreover, the Tm in data set [2] amounted to 51.2 °C.
GATTCGCGAAAGCGTATC (((.(((....))).))): the folding enthalpy in data set [1] is -20.6 kcal/mol. Moreover, the Tm in data set [2] came to 48.8 °C.
The like results for GATTGACGAAAGTCATC (((.(((....)))))) were, in that order, -12.7 kcal/mol and 38.9 °C.
The like results for GATTGAGGAAACTCAACC (.(((((....))))).) were, in that order, -17.1 kcal/mol and 31.3 °C.
The like results for GATTGCCGAAAGGCCATC (((.(((....))).))) were, in that order, -16.6 kcal/mol and 40.9 °C.
Regarding GATTGCGAAAGCAAAATC ((((((....)))..))), the folding enthalpy in data set [1] is -13.1 kcal/mol. Also, the Tm in data set [2] came to 35.3 °C.
The like results for GATTGCGAAAGCAGATC ((((((....))).))) were, in that order, -15.8 kcal/mol and 42.9 °C.
The matching figures for GATTGCGAAAGCAGCATC ((((((....)))..))): -9.21 kcal/mol and 24.1 °C.
GATTGCGAAAGCAGGATC ((((((....)))..))): the folding enthalpy in data set [1] is -10.9 kcal/mol. Further, the Tm in data set [2] was determined as 30.1 °C.
As to GATTGCGAAAGCATATC ((((((....))).))), in data set [1], the folding enthalpy is -16.5 kcal/mol. Besides, in data set [2], the Tm worked out at 42.9 °C.
